How the values were obtained:
Assay type in all cases: toxicity, cell-based
HEK-293T [1] = assay: Multiplex assay against HEK293T; conditions: human;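 as to Population Tubulin-Different-Phenotype (%): share of the cells with healthy nuclei that show this phenotype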
Summary of the method: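 At seeding, live cells were stained with Hoechst33342, BioTracker Green Microtubule Cytoskeleton Dye, MitoTracker Red and Annexin V Alexa Fluor 680. After compound addition they were imaged on a CQ1 microscope at 37°C and 5% CO2, and CellPathfinder machine-learning gating sorted them into Hoechst high-intensity objects or normal cells, with normal cells further split into healthy, pyknosed or fragmented nuclei and pyknosed cells into mitotic or apoptotic. Tubulin, mitochondrial-mass and membrane-permeability phenotypes are given as per cents of cells with healthy nuclei.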

HEK-293T [2] = assay: Incucyte cell viability with HEK293T; conditions: human, 10 µM, compound concentration 10 uM; also: filed as whole numbers so only -1 and 0 and 1 occur
Fibroblast = assay: Incucyte cell viability with human fibroblast; conditions: 10 µM, compound concentration 10 uM; also: filed as whole numbers so only -1 and 0 and 1 occur
[3] = 12 h, 1 µM, compound concentration 1 uM, replicate 1
[4] = 12 h, 1 µM, compound concentration 1 uM, replicate 2
[5] = 12 h, 10 µM, compound concentration 10 uM, replicate 1
[6] = 12 h, 10 µM, compound concentration 10 uM, replicate 2
[7] = 24 h, 1 µM, compound concentration 1 uM, replicate 1
[8] = 24 h, 1 µM, compound concentration 1 uM, replicate 2
[9] = 24 h, 10 µM, compound concentration 10 uM, replicate 1
[10] = 24 h, 10 µM, compound concentration 10 uM, replicate 2
[11] = 48 h, 1 µM, compound concentration 1 uM, replicate 1
[12] = 48 h, 1 µM, compound concentration 1 uM, replicate 2
[13] = 48 h, 10 µM, compound concentration 10 uM, replicate 1
[14] = 48 h, 10 µM, compound concentration 10 uM, replicate 2
[15] = 6 h, replicate number 1, timepoint 6 hours
[16] = 12 h, replicate number 1, timepoint 12 hours
[17] = 18 h, replicate number 1, timepoint 18 hours
[18] = 24 h, replicate number 1, timepoint 24 hours

For CC(C)[C@H](CO)Nc1nc(Nc2cccc(Cl)c2)c2ncn(C(C)C)c2n1 [PURVALANOLA], the “Population Apoptotic (%)” value (HEK-293T [1]; [3]) was 48%, the “Population Fragmented Nuclei (%)” value (HEK-293T [1]; [3]) was 8% and the “Population Healthy Nuclei (%)” value (HEK-293T [1]; [3]) was 37%. The “Population Hoechst High Intensity Objects (%)” value (HEK-293T [1]; [3]) was 13%, the “Population Membrane Permeable-Phenotype (%)” value (HEK-293T [1]; [3]) was 5% and the “Population Mitochondria Different-Phenotype (%)” value (HEK-293T [1]; [3]) was 85%. For the same compound, the “Population Mitotic Cells (%)” value (HEK-293T [1]; [3]) was 51%, the “Population Normal (%)” value (HEK-293T [1]; [3]) was 86% and the “Population Pyknosed Nuclei (%)” value (HEK-293T [1]; [3]) was 54%. The “Population Tubulin-Different-Phenotype (%)” value (HEK-293T [1]; [3]) was 53%, the “Total Cell Count” value (HEK-293T [1]; [3]) was 256 and the “Population Apoptotic (%)” value (HEK-293T [1]; [4]) was 19%. For the same compound, the “Population Fragmented Nuclei (%)” value (HEK-293T [1]; [4]) was 6%, the “Population Healthy Nuclei (%)” value (HEK-293T [1]; [4]) was 43% and the “Population Hoechst High Intensity Objects (%)” value (HEK-293T [1]; [4]) was 3%. The “Population Membrane Permeable-Phenotype (%)” value (HEK-293T [1]; [4]) was 7%, the “Population Mitochondria Different-Phenotype (%)” value (HEK-293T [1]; [4]) was 33% and the “Population Mitotic Cells (%)” value (HEK-293T [1]; [4]) was 80%. The “Population Normal (%)” value (HEK-293T [1]; [4]) was 96%, the “Population Pyknosed Nuclei (%)” value (HEK-293T [1]; [4]) was 50% and the “Population Tubulin-Different-Phenotype (%)” value (HEK-293T [1]; [4]) was 32%. The “Total Cell Count” value (HEK-293T [1]; [4]) was 201, the “Population Apoptotic (%)” value (HEK-293T [1]; [5]) was 73% and the “Population Fragmented Nuclei (%)” value (HEK-293T [1]; [5]) was 7%. The “Population Healthy Nuclei (%)” value (HEK-293T [1]; [5]) was 27%, the “Population Hoechst High Intensity Objects (%)” value (HEK-293T [1]; [5]) was 12% and the “Population Membrane Permeable-Phenotype (%)” value (HEK-293T [1]; [5]) was 2%. For the same compound, the “Population Mitochondria Different-Phenotype (%)” value (HEK-293T [1]; [5]) was 97%, the “Population Mitotic Cells (%)” value (HEK-293T [1]; [5]) was 26% and the “Population Normal (%)” value (HEK-293T [1]; [5]) was 87%. The “Population Pyknosed Nuclei (%)” value (HEK-293T [1]; [5]) was 64%, the “Population Tubulin-Different-Phenotype (%)” value (HEK-293T [1]; [5]) was 98% and the “Total Cell Count” value (HEK-293T [1]; [5]) was 324. For the same compound, the “Population Apoptotic (%)” value (HEK-293T [1]; [6]) was 53%, the “Population Fragmented Nuclei (%)” value (HEK-293T [1]; [6]) was 6% and the “Population Healthy Nuclei (%)” value (HEK-293T [1]; [6]) was 18%. For the same compound, the “Population Hoechst High Intensity Objects (%)” value (HEK-293T [1]; [6]) was 7%, the “Population Membrane Permeable-Phenotype (%)” value (HEK-293T [1]; [6]) was 5% and the “Population Mitochondria Different-Phenotype (%)” value (HEK-293T [1]; [6]) was 82%. For the same compound, the “Population Mitotic Cells (%)” value (HEK-293T [1]; [6]) was 46%, the “Population Normal (%)” value (HEK-293T [1]; [6]) was 92% and the “Population Pyknosed Nuclei (%)” value (HEK-293T [1]; [6]) was 75%. For the same compound, the “Population Tubulin-Different-Phenotype (%)” value (HEK-293T [1]; [6]) was 97%, the “Total Cell Count” value (HEK-293T [1]; [6]) was 198 and the “Population Apoptotic (%)” value (HEK-293T [1]; [7]) was 42%. The “Population Fragmented Nuclei (%)” value (HEK-293T [1]; [7]) was 14%, the “Population Healthy Nuclei (%)” value (HEK-293T [1]; [7]) was 36% and the “Population Hoechst High Intensity Objects (%)” value (HEK-293T [1]; [7]) was 11%. The “Population Membrane Permeable-Phenotype (%)” value (HEK-293T [1]; [7]) was 4%, the “Population Mitochondria Different-Phenotype (%)” value (HEK-293T [1]; [7]) was 75% and the “Population Mitotic Cells (%)” value (HEK-293T [1]; [7]) was 57%. The “Population Normal (%)” value (HEK-293T [1]; [7]) was 88%, the “Population Pyknosed Nuclei (%)” value (HEK-293T [1]; [7]) was 49% and the “Population Tubulin-Different-Phenotype (%)” value (HEK-293T [1]; [7]) was 53%. The “Total Cell Count” value (HEK-293T [1]; [7]) was 295, the “Population Apoptotic (%)” value (HEK-293T [1]; [8]) was 14% and the “Population Fragmented Nuclei (%)” value (HEK-293T [1]; [8]) was 4%. For the same compound, the “Population Healthy Nuclei (%)” value (HEK-293T [1]; [8]) was 63%, the “Population Hoechst High Intensity Objects (%)” value (HEK-293T [1]; [8]) was 3% and the “Population Membrane Permeable-Phenotype (%)” value (HEK-293T [1]; [8]) was 3%. The “Population Mitochondria Different-Phenotype (%)” value (HEK-293T [1]; [8]) was 26%, the “Population Mitotic Cells (%)” value (HEK-293T [1]; [8]) was 85% and the “Population Normal (%)” value (HEK-293T [1]; [8]) was 96%. The “Population Pyknosed Nuclei (%)” value (HEK-293T [1]; [8]) was 31%, the “Population Tubulin-Different-Phenotype (%)” value (HEK-293T [1]; [8]) was 36% and the “Total Cell Count” value (HEK-293T [1]; [8]) was 244. For the same compound, the “Population Apoptotic (%)” value (HEK-293T [1]; [9]) was 75%, the “Population Fragmented Nuclei (%)” value (HEK-293T [1]; [9]) was 6% and the “Population Healthy Nuclei (%)” value (HEK-293T [1]; [9]) was 31%. The “Population Hoechst High Intensity Objects (%)” value (HEK-293T [1]; [9]) was 12%, the “Population Membrane Permeable-Phenotype (%)” value (HEK-293T [1]; [9]) was 2% and the “Population Mitochondria Different-Phenotype (%)” value (HEK-293T [1]; [9]) was 98%. The “Population Mitotic Cells (%)” value (HEK-293T [1]; [9]) was 24%, the “Population Normal (%)” value (HEK-293T [1]; [9]) was 87% and the “Population Pyknosed Nuclei (%)” value (HEK-293T [1]; [9]) was 61%. For the same compound, the “Population Tubulin-Different-Phenotype (%)” value (HEK-293T [1]; [9]) was 96%, the “Total Cell Count” value (HEK-293T [1]; [9]) was 375 and the “Population Apoptotic (%)” value (HEK-293T [1]; [10]) was 69%. The “Population Fragmented Nuclei (%)” value (HEK-293T [1]; [10]) was 4%, the “Population Healthy Nuclei (%)” value (HEK-293T [1]; [10]) was 19% and the “Population Hoechst High Intensity Objects (%)” value (HEK-293T [1]; [10]) was 9%. The “Population Membrane Permeable-Phenotype (%)” value (HEK-293T [1]; [10]) was 5%, the “Population Mitochondria Different-Phenotype (%)” value (HEK-293T [1]; [10]) was 94% and the “Population Mitotic Cells (%)” value (HEK-293T [1]; [10]) was 30%. The “Population Normal (%)” value (HEK-293T [1]; [10]) was 90%, the “Population Pyknosed Nuclei (%)” value (HEK-293T [1]; [10]) was 75% and the “Population Tubulin-Different-Phenotype (%)” value (HEK-293T [1]; [10]) was 97%. The “Total Cell Count” value (HEK-293T [1]; [10]) was 200, the “Population Apoptotic (%)” value (HEK-293T [1]; [11]) was 49% and the “Population Fragmented Nuclei (%)” value (HEK-293T [1]; [11]) was 18%. The “Population Healthy Nuclei (%)” value (HEK-293T [1]; [11]) was 42%, the “Population Hoechst High Intensity Objects (%)” value (HEK-293T [1]; [11]) was 13% and the “Population Membrane Permeable-Phenotype (%)” value (HEK-293T [1]; [11]) was 3%. The “Population Mitochondria Different-Phenotype (%)” value (HEK-293T [1]; [11]) was 46%, the “Population Mitotic Cells (%)” value (HEK-293T [1]; [11]) was 50% and the “Population Normal (%)” value (HEK-293T [1]; [11]) was 86%. For the same compound, the “Population Pyknosed Nuclei (%)” value (HEK-293T [1]; [11]) was 40%, the “Population Tubulin-Different-Phenotype (%)” value (HEK-293T [1]; [11]) was 38% and the “Total Cell Count” value (HEK-293T [1]; [11]) was 347. The “Population Apoptotic (%)” value (HEK-293T [1]; [12]) was 13%, the “Population Fragmented Nuclei (%)” value (HEK-293T [1]; [12]) was 7% and the “Population Healthy Nuclei (%)” value (HEK-293T [1]; [12]) was 77%. For the same compound, the “Population Hoechst High Intensity Objects (%)” value (HEK-293T [1]; [12]) was 4%, the “Population Mitochondria Different-Phenotype (%)” value (HEK-293T [1]; [12]) was 12% and the “Population Mitotic Cells (%)” value (HEK-293T [1]; [12]) was 86%. The “Population Normal (%)” value (HEK-293T [1]; [12]) was 95%, the “Population Pyknosed Nuclei (%)” value (HEK-293T [1]; [12]) was 15% and the “Population Tubulin-Different-Phenotype (%)” value (HEK-293T [1]; [12]) was 26%. For the same compound, the “Total Cell Count” value (HEK-293T [1]; [12]) was 414, the “Population Apoptotic (%)” value (HEK-293T [1]; [13]) was 85% and the “Population Fragmented Nuclei (%)” value (HEK-293T [1]; [13]) was 8%. The “Population Healthy Nuclei (%)” value (HEK-293T [1]; [13]) was 50%, the “Population Hoechst High Intensity Objects (%)” value (HEK-293T [1]; [13]) was 12% and the “Population Mitochondria Different-Phenotype (%)” value (HEK-293T [1]; [13]) was 99%. The “Population Mitotic Cells (%)” value (HEK-293T [1]; [13]) was 14%, the “Population Normal (%)” value (HEK-293T [1]; [13]) was 87% and the “Population Pyknosed Nuclei (%)” value (HEK-293T [1]; [13]) was 41%. The “Population Tubulin-Different-Phenotype (%)” value (HEK-293T [1]; [13]) was 99%, the “Total Cell Count” value (HEK-293T [1]; [13]) was 366 and the “Population Apoptotic (%)” value (HEK-293T [1]; [14]) was 89%. For the same compound, the “Population Fragmented Nuclei (%)” value (HEK-293T [1]; [14]) was 6%, the “Population Healthy Nuclei (%)” value (HEK-293T [1]; [14]) was 38% and the “Population Hoechst High Intensity Objects (%)” value (HEK-293T [1]; [14]) was 5%. For the same compound, the “Population Membrane Permeable-Phenotype (%)” value (HEK-293T [1]; [14]) was 2%, the “Population Mitochondria Different-Phenotype (%)” value (HEK-293T [1]; [14]) was 94% and the “Population Mitotic Cells (%)” value (HEK-293T [1]; [14]) was 10%. The “Population Normal (%)” value (HEK-293T [1]; [14]) was 94%, the “Population Pyknosed Nuclei (%)” value (HEK-293T [1]; [14]) was 55% and the “Population Tubulin-Different-Phenotype (%)” value (HEK-293T [1]; [14]) was 94%. The “Total Cell Count” value (HEK-293T [1]; [14]) was 190, the “Growth Rate” value (HEK-293T [2]; [15]) was 0 and the “Growth Rate” value (HEK-293T [2]; [16]) was 0. The “Growth Rate” value (HEK-293T [2]; [17]) was 0, the “Growth Rate” value (HEK-293T [2]; [18]) was 0 and the “Growth Rate” value (Fibroblast; 0 h, replicate number 1, timepoint 0 hours) was 0. The “Growth Rate” value (Fibroblast; [15]) was 0, the “Growth Rate” value (Fibroblast; [16]) was 0 and the “Growth Rate” value (Fibroblast; [17]) was 0. For the same compound, the “Growth Rate” value (Fibroblast; [18]) was 0.

Reference: ChEMBL document CHEMBL4689842, “EUbOPEN Chemogenomics Library wave 1” (2021)
